Measurements: ChEMBL document CHEMBL5375970, “Discovery of Potent and Selective WDR5 Proteolysis Targeting Chimeras as Potential Therapeutics for Pancreatic Cancer” (J Med Chem, 2023)
Activity calls are given as the source filed them. No cut-off for these calls is given here.

What was measured:
Type in all cases: cell-based
[1] = target: T1, Protein cereblon/WD repeat-containing protein 5 (Homo sapiens) (UniProt P61964+Q96SW2); experiment: PROTAC activity at CRBN/WDR5 in human MIA PaCa-2 cells assessed as degradation of WDR5 protein at 0.01 to 5 uM incubated for 18 hrs by Western blotting analysis; conditions: dose 0.01-5 µM
Procedure, shortened: (§1)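 MV4;11 cells (RPMI 1640, 10% FBS) and MIA PaCa-2 cells (DMEM, 10% FBS) treated with DMSO or compound for 18 h. Whole-cell lysates immunoblotted for WDR5, IKZF1 (MV4;11 only) and LIMD1 (MV4;11 only), with tubulin as loading control and fluorescent secondary antibodies. Representative of at least two independent experiments.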

[2] = target: T1, Protein cereblon/WD repeat-containing protein 5 (Homo sapiens); experiment: PROTAC activity at CRBN/WDR5 in human MV4-11 cells assessed as degradation of WDR5 protein at 0.01 to 5 uM incubated for 18 hrs by Western blotting analysis; conditions: dose 0.01-5 µM; procedure, shortened: as §1
[3] = target: T2, Cereblon/Ikaros (Homo sapiens) (UniProt Q96SW2+Q13422); experiment: PROTAC activity at CRBN/IKZF1 in human MV4-11 cells assessed as degradation of IKZF1 protein at 0.01 to 5 uM incubated for 18 hrs by Western blotting analysis; conditions: dose 0.01-5 µM; procedure, shortened: as §1
[4] = target: von Hippel-Lindau disease tumor suppressor/WD repeat-containing protein 5 (Homo sapiens, UniProt P61964+P40337); experiment: PROTAC activity at human VHL/human WDR5 wild type expressed in HEK293T cells assessed as degradation of WDR5 protein incubated for 3 days by Western blotting analysis; conditions: time 3.0 day
Procedure, shortened: (§2)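 HEK293T cells were lentivirally transduced with doxycycline-inducible (1 μg/mL) 3×FLAG WDR5 wild type, K32R or K296R and selected with puromycin for 4 days. The stable lines were treated with a concentration series for 72 h. Lysates were run on 4–12% SDS-PAGE and immunoblotted for WDR5 with a vinculin loading control, with at least two independent experiments.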

[5] = system: von Hippel-Lindau disease tumor suppressor/WD repeat-containing protein 5 (Homo sapiens), P61964+P40337 [K32R]; experiment: PROTAC activity at human VHL/human WDR5 K32R mutant expressed in HEK293T cells assessed as degradation of WDR5 protein at 0.25 to 5 uM incubated for 3 days by Western blotting analysis; conditions: dose 0.25-5 µM, time 3.0 day; procedure, shortened: as §2
[6] = system: von Hippel-Lindau disease tumor suppressor/WD repeat-containing protein 5 (Homo sapiens), P61964+P40337 [K296R]; experiment: PROTAC activity at human VHL/human WDR5 K296R mutant expressed in HEK293T cells assessed as degradation of WDR5 protein at 0.25 to 5 uM incubated for 3 days by Western blotting analysis; conditions: dose 0.25-5 µM, time 3.0 day; procedure, shortened: as §2
[7] = target: T1, Protein cereblon/WD repeat-containing protein 5 (Homo sapiens); experiment: PROTAC activity at CRBN/WDR5 in human MV4-11 cells assessed as degradation of WDR5 protein at 0.5 uM incubated for 18 hrs by Western blotting analysis; procedure, shortened: as §1
[8] = target: T1, Protein cereblon/WD repeat-containing protein 5 (Homo sapiens); experiment: PROTAC activity at CRBN/WDR5 in human MV4-11 cells assessed as degradation of WDR5 protein at 2 uM incubated for 18 hrs by Western blotting analysis; procedure, shortened: as §1
[9] = target: T2, Cereblon/Ikaros (Homo sapiens); experiment: PROTAC activity at CRBN/IKZF1 in human MV4-11 cells assessed as degradation of IKZF1 protein at 0.5 uM incubated for 18 hrs by Western blotting analysis; procedure, shortened: as §1
[10] = target: T2, Cereblon/Ikaros (Homo sapiens); experiment: PROTAC activity at CRBN/IKZF1 in human MV4-11 cells assessed as degradation of IKZF1 protein at 2 uM incubated for 18 hrs by Western blotting analysis; procedure, shortened: as §1
[11] = target: T3, Protein cereblon/LIM domain-containing protein 1 (Homo sapiens) (UniProt Q96SW2+Q9UGP4); experiment: PROTAC activity at CRBN/LIMD1 in human MV4-11 cells assessed as degradation of […] protein at 0.5 uM incubated for 18 hrs by Western blotting analysis; procedure, shortened: as §1
[12] = target: T3, Protein cereblon/LIM domain-containing protein 1 (Homo sapiens); experiment: PROTAC activity at CRBN/LIMD1 in human MV4-11 cells assessed as degradation of […] protein at 2 uM incubated for 18 hrs by Western blotting analysis; procedure, shortened: as §1

Structure (SMILES) | Activity [1] | Activity [2] | Activity [3] | Activity [4] | Activity [5] | Activity [6] | Activity [7] | Activity [8] | Activity [9] | Activity [10] | Activity [11] | Activity [12]
C[C@@H]1CN(c2ccc(-c3cc(C(=O)NCCCCCCCNC(=O)COc4cccc5c4C(=O)N(C4CCC(=O)NC4=O)C5=O)ccc3F)cc2NC(=O)c2c[nH]c(=O)cc2C(F)(F)F)C[C@H](C)N1C (stereo partly specified) | Active | Active | inactive |  |  |  |  |  |  |  |  | 
Cc1ncsc1-c1ccc([C@H](C)NC(=O)[C@@H]2C[C@@H](O)CN2C(=O)[C@@H](NC(=O)CNC(=O)c2ccc(F)c(-c3ccc(N4C[C@@H](C)N(C)[C@@H](C)C4)c(NC(=O)c4c[nH]c(=O)cc4C(F)(F)F)c3)c2)C(C)(C)C)cc1 |  |  |  | Dose-Dependent Effect | Active | inactive |  |  |  |  |  | 
CN1CCN(c2ccc(-c3cccc(CN4CCN(CCNC(=O)CCCCNC(=O)COc5cccc6c5C(=O)N(C5CCC(=O)NC5=O)C6=O)CC4)c3)cc2NC(=O)c2c[nH]c(=O)cc2C(F)(F)F)CC1 (stereo unspecified) |  |  |  |  |  |  | Active | Active | inactive | inactive | inactive | inactive
CN1CCN(c2ccc(-c3cccc(CN4CCN(CCNC(=O)CCCCCCCNC(=O)COc5cccc6c5C(=O)N(C5CCC(=O)NC5=O)C6=O)CC4)c3)cc2NC(=O)c2c[nH]c(=O)cc2C(F)(F)F)CC1 (stereo unspecified) | Active | Active | inactive |  |  |  | Active | Active | inactive | inactive | inactive | inactive
